We go through 16 compounds from PubChem BioAssay.

Assay [1] in a line: Her2 expression decrease, cell viability multiplex – SKBR3 breast tumor cells, AlphaScreen, ATP viability, primary screen (AID 461;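 active = Her2 level under about 52% in both replicate screens, with viability over 70% of control, limit read from the data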;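 as to Her2 level: lower value means less Her2 protein in the cells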;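 as to viability: percent of carrier control wells set as 100% viability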). Conditions: SKBR3 Her2 protein level, 18-24 h, measured here: SKBR3 viability, ATP luminescence, at 10 µM.
Assay [2] concerns the target Receptor tyrosine-protein kinase erbB-2 (Homo sapiens) (UniProt P04626). The assay is described as above. To be noted: 18-24 h, at 10 µM, stronger effect = lower value.
The nature of assay [3]: reduced viability of SK-BR-3 breast cancer cells – cell-based, 24 h, human, pilot screen (AID 572;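 active = viability at or below 10% of carrier control in both of two separate runs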;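 also: compound exposure lasted between 18 and 24 h rather than exactly 24 h; 100% = carrier-treated control wells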). To be noted: SK-BR-3 viability, CellTiter-Glo luminescence, at 10 µM, stronger effect = lower value. In general terms: ATP-based viability assays read luminescence as a measure of living cells.
Assay [4] can be described thus: HUVEC growth inhibition – cell-based, human, primary screen (AID 575;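 active = viability at or below 30% in both replicate assays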;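 also: 100% = median of untreated cell wells with 0.1% DMSO on each plate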). To be noted: HUVEC proliferation, CellTiter-Glo luminescence, 72 h; at 10 µM; stronger effect = lower value. An outline of the steps:
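Assay system: Primary human umbilical vein endothelial cells | Quantity: 1250 cells per well | Medium: Supplemented EBM, 2% fetal bovine serum | Detection: CellTiter-Glo luminescence measuring cellular ATP | Read-out: % viability vs DMSO wells | Plate: Collagen-coated 384-well format | Times: 72 h exposure, 37 °C, 5% CO2, 30 min RT equilibration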

Assay [5] is described as follows: H69AR cell proliferation blockers – human, duplicate replicates, primary screen (AID 580).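 Also: 100% = mean luminescence of untreated wells and 0% = no signal.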 To be noted: H69AR lung tumor cells viability, ATP luminescence, 72 h; at 10 µM; stronger effect = lower value.
Assay [6] can be described thus: MRP1 drug-resistance reversers in H69AR cells – cell-based, doxorubicin co-treatment, pilot screen (AID 601;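 active = viability loss from added drug above about 55%, and viability with drug at most 40%, in both replicates, limit read from the data, passing the limit was not always enough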). Conditions: CellTiter-Glo, 72 h, at 10 µM; for differential viability (reversal): stronger effect = higher value.
The nature of assay [7]: yeast transport mutant growth inhibition pilot in 384-well plates, post-Golgi transport modulator project (AID 636; in the data active = inhibition above about 31%). Conditions: absorbance 615 nm, about 18 h, stronger effect = higher value.
Assay [8] in a line: growth suppression of yeast trafficking mutant, preliminary HTS, modulators of trafficking downstream of Golgi apparatus project, 1536-format plate, OD 615 nm (AID 637; in the data active = inhibition above about 30%). To be noted: yeast transport mutant growth, absorbance 615 nm, 18 h; stronger effect = higher value.
Where [9] appears, read: H69AR cells + 2 uM doxorubicin, measured here: viability with 2 uM doxorubicin, stronger effect = lower value.
Setting [10] is: H69AR cells, compound alone cytotoxicity.

Active and inactive are the calls of the source.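 The calls were made as follows, unless noted: active = viability at or under a set limit in both replicates, limit being median viability minus 3 SD (cut at about 48% in these data, passing the limit was not always enough); inconclusive = at or under the limit in just one replicate; inactive = at or above the limit in both replicates.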

Sequence of Receptor tyrosine-protein kinase erbB-2 (Homo sapiens) (P04626 whole entry, looked up): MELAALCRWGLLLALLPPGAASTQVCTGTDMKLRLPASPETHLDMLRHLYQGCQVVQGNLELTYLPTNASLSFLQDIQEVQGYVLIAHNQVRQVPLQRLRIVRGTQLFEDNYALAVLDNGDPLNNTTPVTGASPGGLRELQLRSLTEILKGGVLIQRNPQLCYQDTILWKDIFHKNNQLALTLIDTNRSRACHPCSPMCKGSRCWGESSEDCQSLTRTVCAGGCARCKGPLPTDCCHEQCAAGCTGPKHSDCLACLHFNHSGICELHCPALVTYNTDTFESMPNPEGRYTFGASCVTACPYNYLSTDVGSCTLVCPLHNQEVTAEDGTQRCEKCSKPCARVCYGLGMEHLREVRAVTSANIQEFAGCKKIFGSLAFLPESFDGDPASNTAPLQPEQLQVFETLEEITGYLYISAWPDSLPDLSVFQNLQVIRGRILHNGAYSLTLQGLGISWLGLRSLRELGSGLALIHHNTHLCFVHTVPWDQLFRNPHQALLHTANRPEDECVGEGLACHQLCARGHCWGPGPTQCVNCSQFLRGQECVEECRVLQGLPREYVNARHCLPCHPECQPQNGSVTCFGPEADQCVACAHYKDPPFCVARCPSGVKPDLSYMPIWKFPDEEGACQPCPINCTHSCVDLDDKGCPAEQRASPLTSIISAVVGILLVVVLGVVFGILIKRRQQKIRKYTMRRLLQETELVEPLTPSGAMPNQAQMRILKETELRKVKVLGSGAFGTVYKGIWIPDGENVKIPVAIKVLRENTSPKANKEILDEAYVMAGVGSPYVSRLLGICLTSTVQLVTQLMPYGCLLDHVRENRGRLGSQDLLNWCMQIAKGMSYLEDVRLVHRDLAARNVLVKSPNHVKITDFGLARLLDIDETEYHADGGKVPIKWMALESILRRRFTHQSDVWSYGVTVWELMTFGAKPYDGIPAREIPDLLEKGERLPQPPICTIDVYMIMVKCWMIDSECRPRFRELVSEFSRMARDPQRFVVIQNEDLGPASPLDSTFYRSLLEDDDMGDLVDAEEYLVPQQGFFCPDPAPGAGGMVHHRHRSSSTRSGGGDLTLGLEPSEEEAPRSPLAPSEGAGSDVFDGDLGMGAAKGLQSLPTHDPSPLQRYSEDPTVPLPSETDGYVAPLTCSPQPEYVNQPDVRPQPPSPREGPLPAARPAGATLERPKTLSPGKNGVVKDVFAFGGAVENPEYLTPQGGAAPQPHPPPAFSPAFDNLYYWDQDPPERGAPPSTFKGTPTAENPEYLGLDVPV

For orientation: viability means a read-out of living cells in per cent, often relative to untreated cells. Broadly, the inhibition is the drop in the measured response relative to a control, in per cent. For `c1ccc(N=P(c2nc3ccccc3o2)(N2CCOCC2)N2CCOCC2)cc1`, the viability in assay [1] is 119%; in assay [3], 119% (inactive); in assay [4], 104% (inactive); in assay [5], 91.4% (inactive); in assay [6] (setting [9]), 89.4%; in assay [6] (setting [10]) it was 91.4%. Further, the Her2 level in assay [2] is 89.5% (inactive). Also, in assay [6] (H69AR cells + 2 uM doxorubicin), the differential viability (reversal) is 1.96% (inactive). In addition, the inhibition in assay [7] was -4.27% (inactive); in assay [8], 7.26% (inactive).
As to `COc1ccc(C2/C(=C(/O)c3cnn(-c4ccccc4)c3C)C(=O)C(=O)N2CCN(C)C)cc1OC` (stereo not given), the viability is 109% in assay [1]; 109% (inactive) in assay [3]; 102% (inactive) in assay [4]; 101% (inactive) in assay [5]; 98.7% in assay [6] (setting [9]); 101% in assay [6] (setting [10]). Also, the Her2 level in assay [2] was 86% (inactive). The differential viability (reversal) in assay [6] (H69AR cells + 2 uM doxorubicin) was 1.86% (inactive). Further, the values for the inhibition in assay [7] and in assay [8] were -1.62% (inactive) and -2.54% (inactive), respectively.
Take `COC(=O)c1c(-c2ccc(F)cc2)noc1N`: the viability is 94% in assay [1]; 94% (inactive) in assay [3]; 89.4% (inactive) in assay [4]; 93.3% (inactive) in assay [5]; 89.5% in assay [6] (setting [9]); 93.3% in assay [6] (setting [10]). Also, in assay [2], the Her2 level is 97.5% (inactive). Also, the differential viability (reversal) in assay [6] (H69AR cells + 2 uM doxorubicin) is 3.79% (inactive). Further, the inhibition in assay [7] is -2.97% (inactive); in assay [8] it was 1.33% (inactive).
Turning to `CC(C(=O)N1CCOCC1)N1c2cccc3cccc(c23)S1(=O)=O` (stereo not given), the viability is 101% in assay [1]; 101% (inactive) in assay [3]; 100% (inactive) in assay [4]; 93.5% (inactive) in assay [5]; 92.6% in assay [6] (setting [9]); 93.5% in assay [6] (setting [10]). Further, in assay [2], the Her2 level was 91.5% (inactive). In assay [6] (H69AR cells + 2 uM doxorubicin), the differential viability (reversal) is 0.905% (inactive). Moreover, the results for the inhibition in assay [7] and in assay [8] were -2.76% (inactive) and 5.57% (inactive), respectively.
As to `CC(C)(C)Cc1nc(-c2ccccn2)no1`, the viability was 95.5% in assay [1]; 95.5% (inactive) in assay [3]; 88.4% (inactive) in assay [4]; 100% (inactive) in assay [5]; 92.9% in assay [6] (setting [9]); 100% in assay [6] (setting [10]). Also, the Her2 level in assay [2] was 114% (inactive). Besides, the differential viability (reversal) in assay [6] (H69AR cells + 2 uM doxorubicin) was 7.35% (inactive). The inhibition in assay [7] was -1.82% (inactive); in assay [8] it was -3.67% (inactive).
With `O=C(C1CCCO1)N1CCN(Cc2nc3ccccc3c(=O)[nH]2)CC1` (stereo not given), the viability is 91.5% in assay [1]; 91.5% (inactive) in assay [3]; 96.3% (inactive) in assay [4]; 94.9% (inactive) in assay [5]; 105% in assay [6] (setting [9]); 94.9% in assay [6] (setting [10]). For the same compound, the Her2 level in assay [2] is 92% (inactive). Moreover, the differential viability (reversal) in assay [6] (H69AR cells + 2 uM doxorubicin) is -10% (inactive). In addition, the inhibition was -7.16% (inactive) in assay [7] and 0.16% (inactive) in assay [8].
On to `Cc1nnc(NC(=O)Nc2cccc(Cl)c2)s1`, for which the viability in assay [1] is 86%; in assay [3], 86% (inactive); in assay [4], 76.8% (inactive); in assay [5], 63% (inactive); in assay [6] (setting [9]), 84.1%; in assay [6] (setting [10]) it was 63%. In addition, the Her2 level in assay [2] is 89.5% (inactive). Besides, in assay [6] (H69AR cells + 2 uM doxorubicin), the differential viability (reversal) was -21% (inactive). Also, the values for the inhibition in assay [7] and in assay [8] were -6.18% (inactive) and -4.03% (inactive), respectively.
Take `CC(=O)c1cc(-c2ccc(F)cc2)n(CCC(=O)Nc2cc(C)[nH]n2)c1C`: the viability is 105% in assay [1]; 105% (inactive) in assay [3]; 102% (inactive) in assay [4]; 104% (inactive) in assay [5]; 85.5% in assay [6] (setting [9]); 104% in assay [6] (setting [10]). The Her2 level in assay [2] was 82.5% (inactive). The differential viability (reversal) in assay [6] (H69AR cells + 2 uM doxorubicin) was 18.3% (inactive). Further, the inhibition in assay [7] is -6.62% (inactive); in assay [8], 2.46% (inactive).
Turning to `Cc1ccc(C(c2nnnn2CCC(C)C)N2CCN(C)CC2)cc1` (stereo not given), the viability in assay [1] was 90.5%; in assay [3], 90.5% (inactive); in assay [4] it was 97.9% (inactive); in assay [5], 98.8% (inactive); in assay [6] (setting [9]), 93.2%; in assay [6] (setting [10]), 98.8%. Also, in assay [2], the Her2 level is 84% (inactive). Also, the differential viability (reversal) in assay [6] (H69AR cells + 2 uM doxorubicin) is 5.6% (inactive). For the same compound, the inhibition in assay [7] is -6.67% (inactive); in assay [8], 1.97% (inactive).
As for `Cc1cc(C)c2c(n1)sc1c(N3CCOCC3)ncnc12`, the viability is 91% in assay [1]; 91% (inactive) in assay [3]; 25.4% (active) in assay [4]; 76.6% (inactive) in assay [5]; 75.7% in assay [6] (setting [9]); 76.6% in assay [6] (setting [10]). In addition, the Her2 level in assay [2] is 90% (inactive). Further, the differential viability (reversal) in assay [6] (H69AR cells + 2 uM doxorubicin) is 0.885% (inactive). The values for the inhibition in assay [7] and in assay [8] were -6.35% (inactive) and 0.67% (inactive), respectively.
For `O=C1CCn2nc(-c3ccc(Cl)cc3)cc2N1`, the viability is 106% in assay [1]; 106% (inactive) in assay [3]; 31.3% (inactive) in assay [4]; 97.8% (inactive) in assay [5]; 91.8% in assay [6] (setting [9]); 97.8% in assay [6] (setting [10]). Also, in assay [2], the Her2 level was 96% (inactive). Besides, in assay [6] (H69AR cells + 2 uM doxorubicin), the differential viability (reversal) is 5.93% (inactive). The values for the inhibition in assay [7] and in assay [8] were -2.18% (inactive) and 1.83% (inactive), respectively.
On to `C=CCOc1cccc(C2/C(=C(\O)c3ccc(F)cc3)C(=O)C(=O)N2CCN(C)C)c1` (stereo not given), for which the viability is 96.5% in assay [1]; 96.5% (inactive) in assay [3]; 98% (inactive) in assay [4]; 105% (inactive) in assay [5]; 94.6% in assay [6] (setting [9]); 105% in assay [6] (setting [10]). In addition, the Her2 level in assay [2] was 97.5% (inactive). For the same compound, the differential viability (reversal) in assay [6] (H69AR cells + 2 uM doxorubicin) was 10.4% (inactive). Besides, the results for the inhibition in assay [7] and in assay [8] were -2.11% (inactive) and 0.98% (inactive), respectively.
With `COC(=O)C1=C(C)C(c2cccs2)NC(=O)N1C` (stereo not given), the viability is 92.5% in assay [1]; 92.5% (inactive) in assay [3]; 102% (inactive) in assay [4]; 95.3% (inactive) in assay [5]; 85.2% in assay [6] (setting [9]); 95.3% in assay [6] (setting [10]). Moreover, in assay [2], the Her2 level is 86.5% (inactive). In addition, in assay [6] (H69AR cells + 2 uM doxorubicin), the differential viability (reversal) was 10.1% (inactive). Besides, the figures for the inhibition in assay [7] and in assay [8] were -6.13% (inactive) and 1.48% (inactive), respectively.
In the case of `CCN1C(=O)/C(=C2\C=Cc3ccccc3N2CC)OC1=S`, the viability in assay [1] is 95.5%; in assay [3], 95.5% (inactive); in assay [4], 85.9% (inactive); in assay [5], 72% (inactive); in assay [6] (setting [9]), 64.7%; in assay [6] (setting [10]) it was 72%. The Her2 level in assay [2] was 100% (inactive). Besides, the differential viability (reversal) in assay [6] (H69AR cells + 2 uM doxorubicin) is 7.3% (inactive). Also, the values for the inhibition in assay [7] and in assay [8] were -4.23% (inactive) and 2.33% (inactive), respectively.
For the compound `COc1cc(C2=NOC(C(=O)NCc3ccc(F)cc3)C2)cc(OC)c1OC` (stereo not given), the viability in assay [1] was 84%; in assay [3], 84% (inactive); in assay [4], 39.9% (inactive); in assay [5], 31.6% (active); in assay [6] (setting [9]) it was 83.9%; in assay [6] (setting [10]), 31.6%. In addition, in assay [2], the Her2 level was 74.5% (inactive). The differential viability (reversal) in assay [6] (H69AR cells + 2 uM doxorubicin) is -52.3% (inactive). The inhibition in assay [7] is -4.74% (inactive); in assay [8], -1.43% (inactive).
On to `COc1ccc(OC)c(C2=NOC(C(=O)Nc3cccnc3)C2)c1` (stereo not given), for which the viability in assay [1] was 78.5%; in assay [3], 78.5% (inactive); in assay [4], 102% (inactive); in assay [5], 88.9% (inactive); in assay [6] (setting [9]) it was 83.2%; in assay [6] (setting [10]), 88.9%. Besides, the Her2 level in assay [2] is 82% (inactive). For the same compound, the differential viability (reversal) in assay [6] (H69AR cells + 2 uM doxorubicin) is 5.72% (inactive). Also, the inhibition was -1.97% (inactive) in assay [7] and 1.09% (inactive) in assay [8].
